Screening data from PubChem BioAssay.
An excerpt weighted towards active compounds, which were near 2% of everything screened.
ATG4B inh: inhibitors of human ATG4B cysteine protease; AID 504462; ATG4B cleavage of LC3-PLA2, NBD-HPC fluorescence, 1 h; inhibition, % at 8.33 µM; Q9Y4P1; hit rate 0.51% among 340,000
TPT1 inhibitor: inhibitors of Candida albicans tRNA 2'-phosphotransferase TPT1; recombinant caTPT1, FP RNA substrate dephosphorylation; inhibition, % at 5 µM; hit rate 0.81% among 300,000;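 active = inhibition above the mean of all tested compounds plus 3 SD, set per screening campaign, cut at about 24% in these data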;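 also: plate controls were DMSO alone for no effect and ferristatin control at 100 nM for full effect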
Rpn11 block: blocks the human proteasome subunit Rpn11. O00487. human 26S proteasome, Ub4-pepOG fluorescence polarization; 20S core pre-blocked with epoxomicin. hit rate 0.59% among 360,000. inhibition, % at 20 µM. AID 588493;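 active = inhibition at 20 µM, scaled to each plate's controls, above about 33%, limit read from the data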
SENP1 FRET inh: blocks the human SENP1 SUMO protease catalytic domain; recombinant SENP1 catalytic domain, CyPet-SUMO1-YPet FRET cleavage; inhibition, % at 10 µM; hit rate 0.21% among 360,000; AID 624204;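 active = inhibition at least 30% at 10 µM, raw YFP signal under a set limit, fluorescence ratio 0.5 to 1.5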;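 also: 0% = enzyme with DMSO and 100% = no enzyme wells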
Target sequence (Q9P0U3 419-644 limits assumed): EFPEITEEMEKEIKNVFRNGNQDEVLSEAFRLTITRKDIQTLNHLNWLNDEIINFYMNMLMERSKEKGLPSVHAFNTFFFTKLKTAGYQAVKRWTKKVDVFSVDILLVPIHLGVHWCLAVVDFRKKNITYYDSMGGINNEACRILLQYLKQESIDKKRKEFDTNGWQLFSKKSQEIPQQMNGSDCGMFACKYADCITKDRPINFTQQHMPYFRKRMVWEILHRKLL
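System: Recombinant human SENP1 catalytic domain, His6-tagged | Incubation: Enzyme reaction for 50 min at room temperature, dark | Medium: Tris pH 8 with BME, BSA, NP40 and catalase | Also added: 25 nM SUMO1 FRET substrate | Compound: 10 µM single point, 0.5% DMSO | Measured by: FRET fluorescence in CFP and YFP emission channels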
HNF4A DNA FP: change in binding of human HNF4 alpha to DNA | HNF4a-FITC DNA binding, fluorescence polarization, 1 h | activity change, % at 10 µM | hit rate 0.3% among 360,000 | AID 1224865; in the data active = activity change above about 30%, passing the limit was not always enough
CSN inh: inhibitors of human CSN-mediated cullin deneddylation. Q92905. Purified CSN, SCF-Nedd8-OG deneddylation, fluorescence polarization. inhibition, % at 12.5 µM. hit rate 0.38% among 360,000. AID 651999;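 active = pattern-corrected inhibition above about 35%, with an unprinted fluorescence ratio check between 0.5 and 1.5, limit read from the data, passing the limit was not always enough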;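 also: 0% = enzyme with substrate and 100% = substrate without enzyme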
Target sequence (Q92905 whole entry, looked up, one chain of several): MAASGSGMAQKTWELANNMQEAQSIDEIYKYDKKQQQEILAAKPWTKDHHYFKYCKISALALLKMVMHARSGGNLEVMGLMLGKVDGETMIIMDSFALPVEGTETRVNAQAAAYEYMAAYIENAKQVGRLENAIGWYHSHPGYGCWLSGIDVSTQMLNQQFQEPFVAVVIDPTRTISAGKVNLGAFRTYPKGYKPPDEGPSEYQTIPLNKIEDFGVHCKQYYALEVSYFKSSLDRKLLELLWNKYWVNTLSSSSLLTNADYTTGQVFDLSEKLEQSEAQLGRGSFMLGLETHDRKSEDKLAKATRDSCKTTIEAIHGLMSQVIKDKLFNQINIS
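Detection – fluorescence polarization · System – HEK293T-derived human Csn5 enzyme · Controls – substrate-only high control, full reaction low control · Timing – 90 min, room temperature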
caTPT1 confirm: TPT1 (C. albicans) inhibition, confirmation; hit rate 74% among 2,400; shares compounds with TPT1 inhibitor; recombinant caTPT1, fluorescence polarization, RNase T1 coupled; AID 2149; inhibition, % at 5 µM;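 active = inhibition above the primary screen limit, the mean inhibition of all tested compounds plus 3 SD, cut at about 25% in these data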
RNase T1 inh: counter-screen for TPT1 inhibitors: inhibitors of Aspergillus oryzae RNase T1 | hit rate 83% among 2,400 | RNase T1 cleavage, fluorescence polarization, 1536-well | shares compounds with TPT1 inhibitor | inhibition, % at 5 µM;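 active = inhibition above the solvent-only control well mean plus 3 SD, limit set per screening run, cut at about 23% in these data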;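 also: plate controls were DMSO wells with enzyme for no effect and wells without RNase T1 for full effect; inhibitors block cleavage so intact labeled substrate keeps polarization high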
Target sequence (P00651 whole entry, looked up): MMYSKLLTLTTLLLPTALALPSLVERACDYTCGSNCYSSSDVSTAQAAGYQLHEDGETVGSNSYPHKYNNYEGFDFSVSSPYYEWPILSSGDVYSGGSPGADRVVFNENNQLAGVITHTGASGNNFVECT
Rpn11 inh conf: confirmation of human proteasome Rpn11 inhibitors. shares compounds with Rpn11 block. purified human 26S proteasome, Ub4-pepOG fluorescence polarization; proteasome pretreated with epoxomicin. inhibition, % at 20 µM. hit rate 29% among 1,900. AID 602318
MMP-2 counter: blocks human MMP-2, flagging nonselective RPN11 hits; shares compounds with Rpn11 block; recombinant MMP-2, FRET peptide cleavage fluorescence; inhibition, % at 20 µM; hit rate 4% among 1,900; AID 602330;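 also: human MMP-2 activated beforehand with APMA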
Thrombin inh: counter-screen for RPN11 inhibitors: inhibition of bovine thrombin; inhibition, % at 20 µM; hit rate 13% among 1,900; bovine thrombin cleavage of Ub4-pepOG, fluorescence polarization; shares compounds with Rpn11 block;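 active = mean inhibition at least 40% at 20 µM, or signal 3 deviations below plate average, so some actives read negative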;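 also: plate controls were thrombin with DMSO for no effect and buffer wells lacking thrombin for full effect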
* hit, by the source's call; · = no result shown; ! = not active in a repeat. Rule as the data show it, unless noted: active = inhibition above about 40%; inactive = the rest.

SMILES	ATG4B inh	TPT1 inhibitor	Rpn11 block	SENP1 FRET inh	HNF4A DNA FP	CSN inh	caTPT1 confirm	RNase T1 inh	others
CCN(CC)c1ccc(C=C2C(=O)N(C)C(=S)N(C)C2=O)o1	8.4	93.2*	·	87.0*	147.0	133.3	102.0*	112.4*
COc1cc2c(cc1OC)C13CCN4CC5CCOC6CC(=O)N2C1C6C5CC43 (configuration not stated)	-5.9	·	-1.6	3.3	3.4	0.1	·	·
O=c1c2ccccc2nc(/C=C/c2ccc(O)cc2)n1-c1ccc(O)cc1	-6.7	10.0	16.7	-10.8	8.5	-2.0	·	·
COC(=O)Cn1cc(/C=C2\C(=O)NC(=O)N(c3ccc(OC)cc3)C2=O)c2ccccc21	-5.9	24.6*	9.9	10.4	-0.9	0.3	-13.3	4.3
CN1C(=O)C(=Cc2ccc(N3CCCCC3)o2)C(=O)N(C)C1=S	-3.9	85.2*	·	88.2*	133.5	144.2	104.7*	111.5*
O=c1[nH]c(=O)n(Cc2ccccc2Cl)c(O)c1/C=C1/C=CC=N1	-4.8	29.1*	24.0	-24.1	5.4	8.3	18.5	22.6*
O=P(O)(Oc1ccccc1)c1ccccc1	-2.5	·	-4.1	1.6	0.9	-0.1	·	·
COc1nc2ccccc2c(=O)n1-c1ccc(C)cc1	9.8	3.0	-10.3	0.3	2.3	1.4	·	·
COc1ccccc1N1C(=O)NC(=O)/C(=C/c2ccc([N+](=O)[O-])s2)C1=O	-6.4	13.3	·	·	·	·	·	·
CCc1nnc(NS(=O)(=O)c2ccc(N=Cc3c(O)n(-c4ccc(Cl)cc4)c(=O)[nH]c3=O)cc2)s1	-4.3	40.3*	9.5	4.1	4.0	8.4	8.2	14.1
CC(=O)c1c(O)n(C)c(=S)n(-c2ccccc2)c1=O	-13.1	45.2*	33.1	-31.9	25.9	0.3	29.5*	40.4*
O=C(N/N=C/c1c(O)n(Cc2ccc(F)cc2)c(=O)[nH]c1=O)c1ccccc1O	11.0	8.8	20.2	-23.9	4.9	8.5	·	·
Cc1ccccc1-n1c(O)c(C=Nc2ccc3c(c2)OCO3)c(=O)[nH]c1=O	-0.9	4.1	-2.9	-13.4	-0.3	0.4	·	·
Cc1ccc(N2C(=O)/C(=C/c3ccc(CN(CCC#N)S(C)(=O)=O)o3)C(=O)NC2=S)cc1	21.5	36.1*	34.8	13.0	-7.3	47.5*	25.6*	37.0*
C[CH2][Hg][S]c1ccccc1C(=O)O	0.9	-4.1	8.8	-0.2	3.9	-3.2	·	·
COc1cccc2c1N=C1CCCC3CN(C(C)=O)CCC123 (configuration not stated)	-5.9	·	5.0	1.2	-6.1	-2.6	·	·
Cn1c(O)c(C=NCCN2CCOCC2)c(=O)n(C)c1=S	-5.4	-1.2	-4.3	-1.4	0.3	2.2	·	·
CN(C)c1ccc(/C=C2/C(=O)NC(=O)N(Cc3ccco3)C2=O)cc1	1.2	26.3*	4.8	-16.3	-9.0	30.0	17.8	25.7*
Cc1[nH]nc2ccc(-c3cncc(OC[C@@H](N)Cc4c[nH]c5ccccc45)c3)cc12	6.4	·	-14.8	-0.8	-2.1	11.8	·	·
Cc1cccc(N2C(=O)/C(=C/N3CCN(C(=O)c4ccco4)CC3)C(=O)NC2=S)c1	-14.3	30.3*	50.5*	0.7	8.9	14.1	13.1	15.3	Rpn11 inh conf=18.7;MMP-2 counter=9.8;Thrombin inh=14.1
N#CC1C(C#N)C2CCC1C1C2N1c1ccccc1 (configuration not stated)	0.9	·	0.1	1.4	-0.5	-3.4	·	·
CN1C(=O)/C(=C\N2CCc3ccccc32)C(=O)NC1=S	0.2	8.6	19.1	-4.4	0.8	-2.8	·	·
COC(=O)C1=C(c2ccc(OC)c(OC)c2)C[C@@H]2CC[C@H]1N2C(=O)NCC1CC1	-9.3	·	3.9	-0.5	-2.1	0.0	·	·
O=C(N/N=C/c1c(O)n(CCc2ccccc2)c(=O)[nH]c1=O)c1ccccc1O	5.0	38.4*	57.5*	-19.3	27.3	24.1	43.0*	55.7*	Rpn11 inh conf=61.5*;MMP-2 counter=-15.3;Thrombin inh=36.3
C[C@]12CC[C@H](O)C[C@H]1CC[C@@H]1[C@@H]2CC[C@]2(C)C(=O)CC[C@@H]12	-25.2	·	1.3	0.4	5.7	3.9	·	·
SMILES	ATG4B inh	TPT1 inhibitor	Rpn11 block	SENP1 FRET inh	HNF4A DNA FP	CSN inh	caTPT1 confirm	RNase T1 inh	others
CN(C)C=C1C(=O)N(C2CCCCC2)C(=O)N(C2CCCCC2)C1=O	9.7	28.6*	-1.2	0.1	0.0	5.7	42.9*	57.9*
Cc1ccccc1NC(=O)c1cc(-c2ccccc2)n(CCCN2CCOCC2)c1C	0.8	-2.9	8.9	-2.5	1.6	2.9	·	·
CCOc1ccc(-n2c(O)c(C=Nc3ccc(N(CC)CC)cc3)c(=O)[nH]c2=O)cc1	-8.3	30.9*	-49.6	-22.6	5.4	-7.2	41.9*	55.6*
CCn1c(O)c(C=NCCN2CCOCC2)c(=O)n(CC)c1=S	2.0	38.5*	13.9	-1.5	3.3	7.2	19.1	27.4*
CC(=O)c1c(O)n(-c2cccc(Cl)c2)c(=O)[nH]c1=O (tested in a mixture with another compound)	-4.7	28.4*	29.3	-25.1	13.5	12.2	33.8*	42.7*
COC(=O)C1=C(c2ccc(F)cc2OCc2ccccc2)C[C@@H]2CC[C@H]1N2C(=O)NCCOc1ccccc1Cl	3.9	·	-1.0	-2.3	1.5	0.0	·	·
CCN1C(=O)/C(=C/c2ccc(N(CC)CC)cc2OC)C(=O)NC1=S	-1.6	44.1*	24.7	-4.3	4.0	14.6	94.7*	101.0*
CCN(CC)c1ccc(/C=C2\C(=O)NC(=S)N(c3ccc(OC)cc3OC)C2=O)o1	-4.0	141.4*	·	78.3*	160.0	-5.7	150.2*	141.5*
O=c1[nH]c(=S)n(-c2ccc(Cl)cc2)c(O)c1C=Nc1ccc(N2CCOCC2)cc1	1.0	29.9*	-38.1	30.4	2.5	8.9	-49.0	-32.5
C1CCC(NC2CCCCC2)CC1	7.2	·	1.6	0.3	-1.1	-0.8	·	·
COc1ccc(N2C(=O)NC(=O)/C(=C\c3cn(C)c4ccccc34)C2=O)cc1	-13.7	66.9*	·	16.8	107.9*	14.2	68.4*	70.8*
